{"source": "ChEMBL document CHEMBL1139266", "about": "“Sulfonamido-aryl ethers as bradykinin B1 receptor antagonists” (Bioorg Med Chem Lett, 2009)", "key": {"B1 bradykinin receptor [1]": {"biological_target": "T1, B1 bradykinin receptor (Homo sapiens, UniProt P46663)", "T1 sequence (P46663 whole entry)": "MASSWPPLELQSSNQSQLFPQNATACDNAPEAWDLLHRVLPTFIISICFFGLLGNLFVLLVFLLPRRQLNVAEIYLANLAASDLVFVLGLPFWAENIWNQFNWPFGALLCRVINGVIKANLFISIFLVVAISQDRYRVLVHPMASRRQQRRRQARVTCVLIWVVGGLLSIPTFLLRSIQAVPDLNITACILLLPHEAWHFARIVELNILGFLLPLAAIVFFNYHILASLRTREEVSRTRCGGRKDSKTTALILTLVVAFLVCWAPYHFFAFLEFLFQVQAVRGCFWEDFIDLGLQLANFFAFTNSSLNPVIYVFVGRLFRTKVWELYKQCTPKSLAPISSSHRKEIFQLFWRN", "assay": "Displacement of [3H]desArg from human B1 in human WI 38 cells", "type": "cell-based", "summary_of_the_method": "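WI-38 fibroblasts, 50,000/well, grown overnight and primed with IL-1b 100 units/mL for 3 h to induce B1. Binding used ~1 nM [3H]-desArg10kallidin in HEPES/HBSS pH 7.4 with phenanthroline and bacitracin, 1 h at 4 °C, 0.5% final DMSO. Nonspecific binding was defined with 3 µM desArg10kallidin. Cells washed, SDS-solubilized and scintillation counted; logistic fit gave IC50, converted to Ki, ≥3 determinations.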"}, "B1 bradykinin receptor [2]": {"biological_target": "T1, B1 bradykinin receptor", "assay": "Antagonist activity at human cloned B1 receptor expressed in african green monkey COS7 cells by calcium mobilization assay", "type": "functional, cell-based, COS-7", "summary_of_the_method": "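Cos-7 cells (DMEM, 10% FBS, 37 °C, 6% CO2) transiently electroporated with 16 µg human B1 cDNA plus 50 µg aequorin cDNA, plated 12,000 cells/well and used 2–3 days later. Compounds serially diluted from 2 mM DMSO stocks in half-log steps, six concentrations in triplicate. Coelenterazine-loaded cells received compounds in HEPES assay buffer. Read-out was aequorin calcium luminescence, with desArg10HOE140 standards for basal and partial inhibition. Ki reported.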"}}}
{"smiles": "O=C(O)CCNC(=O)CN(CCOc1ccc2c(c1)CCC2)S(=O)(=O)c1ccc(Cl)cc1Cl", "values": [{"measurement": "Ki", "setting": "B1 bradykinin receptor [1]", "result": 410, "unit": "nM"}]}
{"smiles": "COc1cc(CN(CC(=O)NCc2ccccc2Cl)S(=O)(=O)c2ccc(CN3CCCCC3)cc2)ccc1OCC(C)C", "values": [{"measurement": "Ki", "setting": "B1 bradykinin receptor [1]", "result": 34, "unit": "nM"}, {"measurement": "Ki", "setting": "B1 bradykinin receptor [2]", "result": 267, "unit": "nM"}]}
{"smiles": "CC(C)COc1ccc(CN(CC(=O)NCc2ccccc2Cl)S(=O)(=O)c2ccc(CN3CCN(C)CC3)cc2)cc1Cl", "values": [{"measurement": "Ki", "setting": "B1 bradykinin receptor [1]", "result": 21, "unit": "nM"}, {"measurement": "Ki", "setting": "B1 bradykinin receptor [2]", "result": 188, "unit": "nM"}]}
{"smiles": "O=C(O)CCNC(=O)CN(CCOc1ccc2c(c1)OCO2)S(=O)(=O)c1ccc(Cl)cc1Cl", "values": [{"measurement": "Ki", "setting": "B1 bradykinin receptor [1]", "result": 1570, "unit": "nM"}]}
{"smiles": "O=C(O)CCNC(=O)CN(CCOc1ccccc1)S(=O)(=O)c1ccc(Cl)cc1Cl", "values": [{"measurement": "Ki", "setting": "B1 bradykinin receptor [1]", "result": 13000, "unit": "nM"}]}
{"smiles": "COCCCNC(=O)CN(CCOc1ccc2c(c1)CCC2)S(=O)(=O)c1ccc(Cl)cc1Cl", "values": [{"measurement": "Ki", "setting": "B1 bradykinin receptor [1]", "result": 1210, "unit": "nM"}]}
{"smiles": "COc1cc(CN(CC(=O)NCc2ccccc2Cl)S(=O)(=O)c2ccc(CN3CCOCC3)cc2)ccc1OCC(C)C", "values": [{"measurement": "Ki", "setting": "B1 bradykinin receptor [1]", "result": 149, "unit": "nM"}, {"measurement": "Ki", "setting": "B1 bradykinin receptor [2]", "result": 463, "unit": "nM"}]}
{"smiles": "COc1cc(CN(CC(=O)NCc2ccccc2Cl)S(=O)(=O)c2ccc(CN3CCN(C)CC3)cc2)ccc1OCC(C)C", "values": [{"measurement": "Ki", "setting": "B1 bradykinin receptor [1]", "result": 11, "unit": "nM"}, {"measurement": "Ki", "setting": "B1 bradykinin receptor [2]", "result": 37, "unit": "nM"}]}
{"smiles": "COc1cc(CN(CC(=O)NCc2ccccc2Cl)S(=O)(=O)c2ccc(CN(C)C)cc2)ccc1OCC(C)C", "values": [{"measurement": "Ki", "setting": "B1 bradykinin receptor [1]", "result": 93, "unit": "nM"}, {"measurement": "Ki", "setting": "B1 bradykinin receptor [2]", "result": 497, "unit": "nM"}]}
{"smiles": "CC(C)COc1ccc(CN(CC(=O)NCc2ccccc2Cl)S(=O)(=O)c2ccc(CN3CCN(C)CC3)cc2)cc1", "values": [{"measurement": "Ki", "setting": "B1 bradykinin receptor [1]", "result": 113, "unit": "nM"}]}
{"smiles": "COc1ccccc1CCNC(=O)CN(CCOc1ccc2c(c1)OCO2)S(=O)(=O)c1ccc(Cl)cc1Cl", "values": [{"measurement": "Ki", "setting": "B1 bradykinin receptor [1]", "result": 210, "unit": "nM"}]}
{"smiles": "CNC(=O)CN(CCOc1ccc2c(c1)CCC2)S(=O)(=O)c1ccc(Cl)cc1Cl", "values": [{"measurement": "Ki", "setting": "B1 bradykinin receptor [1]", "result": 2200, "unit": "nM"}]}
{"smiles": "O=C(O)CCNC(=O)CN(CCOc1cccc(Cl)c1)S(=O)(=O)c1ccc(Cl)cc1Cl", "values": [{"measurement": "Ki", "setting": "B1 bradykinin receptor [1]", "result": 1090, "unit": "nM"}]}
